ADAM10 inh = human ADAM10 inhibitors, primary screen, biochemical, QFRET, HTS. inhibition, % at 7 µM. AID 720582, 2013. Disintegrin and metalloproteinase domain-containing protein 10 (Homo sapiens), O14672. actives 0.62% (n = 370,000). recombinant ADAM10, EDANS/DABCYL FRET peptide cleavage, 3 h;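 active = inhibition above a per-campaign cutoff equal to the mean of compounds falling between control-based bounds plus 3 SD, cut at about 20% in these data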;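 also: 0% = DMSO wells while the 100% control is not disclosed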
GRIN3A LBD mod = binders of NR3A ligand-binding domain, primary screen, biophysical, differential scanning fluorimetry, uHTS. NR3A LBD differential scanning fluorimetry, Tm shift; 0% = protein alone, 100% = glycine-bound protein. Tm shift relative to glycine control, % at 25 µM. actives 2.5% (n = 340,000). AID 1259313, 2017;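 active = melting temperature shift of at least 10% of the positive control shift, at one fixed dose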
SKN-1 block = suppressors of acrylamide-induced Pgst-4::GFP reporter in worms, primary screen, SKN-1 inhibitor project, whole organism, uHTS, GFP/RFP fluorescence ratio, strain VP596; C. elegans VP596 Pgst-4::GFP/RFP ratio, 24 h; inhibition, % at 21.8 µM; actives 0.49% (n = 360,000); AID 624304, 2012;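 active = interference check ratio from 0.5 to 1.5 plus GFP to RFP signal ratio inhibition reaching or exceeding a fixed threshold, cut at about 30% in these data, passing the limit was not always enough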
MPTP inh = mitochondrial permeability transition pore inhibitors, primary screen, biochemical, isolated mouse mitochondria, absorbance; Ca2+ swelling absorbance, 30 min; inhibition, % at 10 µM; actives 1.4% (n = 360,000); AID 602449, 2012;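 active = inhibition of 50% or more, scaled per plate between neutral and stimulator controls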;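 also: 0% = DMSO wells given calcium and 100% = 1 mM EGTA wells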
MT1-MMP act inh = blockers of MT1-MMP proenzyme processing, primary screen, HT1080 RFP-PRO-GFP cells, GFP/RFP fluorescence; Matrix metalloproteinase-14 (Homo sapiens), P50281; GFP/RFP ratio fluorescence, overnight; percent of plate control window, DMSO zero; GFP/RFP ratio change, % at 20 µM; actives 0.061% (n = 360,000); AID 651647, 2012;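 active = GFP/RFP ratio change of at least 30% with cell ATP level not reduced by more than half and red fluorescence within 50% of control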
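Material: RFP-PRO-GFP reporter HT1080 cells. Dosing: single-point 20 µM compound, 1% DMSO. Controls: DMSO and RFP-L50D-GFP cell wells. Timing: cells overnight before dosing, compound overnight, 37 °C, 5% CO2. Measure: GFP/RFP fluorescence ratio.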
ADAM17 inh = ADAM17 inhibitors, primary screen, biochemical, QFRET; AID 720648, 2013; recombinant ADAM17, EDANS/DABCYL FRET peptide cleavage; inhibition, % at 6.95 µM; actives 0.83% (n = 370,000); Disintegrin and metalloproteinase domain-containing protein 17 (Homo sapiens), P78536;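 active = inhibition above the mean of compounds lying between control limits plus 3 SD, set per campaign, cut at about 8.5% in these data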;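 also: 0% = DMSO-only wells as the low control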
Target sequence (P78536 215-824 limits assumed): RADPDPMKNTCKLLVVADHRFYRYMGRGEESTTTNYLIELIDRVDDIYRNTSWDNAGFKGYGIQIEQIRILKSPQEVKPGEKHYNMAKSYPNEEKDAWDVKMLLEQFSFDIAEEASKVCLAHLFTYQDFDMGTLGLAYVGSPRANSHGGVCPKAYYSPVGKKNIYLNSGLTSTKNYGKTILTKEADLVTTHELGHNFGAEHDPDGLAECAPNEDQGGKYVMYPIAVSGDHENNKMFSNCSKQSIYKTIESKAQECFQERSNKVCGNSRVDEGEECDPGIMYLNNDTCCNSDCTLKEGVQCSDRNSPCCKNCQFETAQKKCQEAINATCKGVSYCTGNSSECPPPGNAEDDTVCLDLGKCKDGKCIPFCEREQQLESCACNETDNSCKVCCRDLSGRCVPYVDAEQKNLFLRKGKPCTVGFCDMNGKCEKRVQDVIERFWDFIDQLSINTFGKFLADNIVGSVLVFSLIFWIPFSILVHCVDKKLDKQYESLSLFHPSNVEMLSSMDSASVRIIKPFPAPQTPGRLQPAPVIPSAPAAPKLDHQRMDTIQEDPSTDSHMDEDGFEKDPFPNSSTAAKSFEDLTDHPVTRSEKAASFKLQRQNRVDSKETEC
The depositor's hits bear a star; i = inactive; x = no result shown. The list is not random: actives were taken first. Their share in the collection is about 4.7%.

SMILES | ADAM10 inh | GRIN3A LBD mod | SKN-1 block | MPTP inh | MT1-MMP act inh | ADAM17 inh
CCn1c2ccccc2c2cc(/C=N/NC(=O)c3cccc(C)c3)ccc21 | -12 | -5 | 45* | 1 | -4 | -2
CCOC(=O)c1sc(N(Cc2ccccc2)C(=O)COC(=O)c2cnccn2)nc1C | 3 | -1 | 2 | 0 | -3 | 1
COc1ccc(-c2nc(-c3cccc(C(F)(F)F)c3)no2)cc1OC | -2 | 0 | 9 | 2 | 7 | -1
CCOC(=O)N1CCN(C(=O)C[C@H]2C(=O)N(Cc3ccc(OC)cc3)C3=CCCC[C@@]32C(=O)OCC)CC1 | 1 | x | x | x | x | -7
O=C(CSC1=NS(=O)(=O)c2ccccc2N1)c1ccccc1 | 0 | 1 | 5 | -1 | -1 | -2
CCC(=O)NCCn1c(C)cc2ccccc21 | x | 0 | 39* | 1 | 5 | x
O=S(=O)(Nc1nc2ccccc2nc1N1CCc2ccccc2C1)c1ccc(Br)cc1 | i | 10* | 28 | 2 | -11 | -445
Cc1ccc(/C=N/NC(=O)CNC(=O)COc2ccc(Cl)cc2)o1 | 2 | 0 | 2 | -1 | 1 | 0
COc1ccc(Cl)cc1C(=O)Nc1ccc(NC(=O)c2ccco2)cc1 | -258 | 17* | 6 | 1 | 5 | -89
CCOc1cc(/C=N/NC(=O)c2nn(C)cc2Br)ccc1OCc1ccccc1 | 3 | 10* | 7 | 2 | -2 | 0
CCc1ccc(OCC(=O)N(C)CCC#N)c(Br)c1 | -3 | -1 | -2 | 0 | -1 | -4
O=S(=O)(NCCc1c[nH]c2ccccc12)c1ccccc1 | 6 | -10 | 34 | 2 | 2 | 2
CCOc1ccc(C(=O)Nc2ccc(NC(=O)c3ccco3)c(Cl)c2)cc1Br | 2 | 40* | 6 | 4 | 0 | -2
COc1ccccc1C(=O)Nc1ccc(S(=O)(=O)Nc2cc(C)nc(C)n2)cc1 | -6 | 16* | 1 | -1 | 8 | -2
CC(C)OC(=O)CN1CCN(C2c3ccccc3-c3ccccc32)CC1 | 4 | -2 | 38* | 0 | 6 | 5
NC(=S)N/N=C/c1c(O)c(Br)cc2oc3c(c12)CCCC3 | 1 | 10* | 13 | 37 | -12 | -1
COc1ccc(/C=C/C(=O)c2ccoc2)cc1 | -164 | 0 | 10 | -1 | -3 | -57
CC(=O)Nc1ccc2c(c1)OCO2 | 0 | -4 | 10 | -1 | -2 | -5
Cc1onc(-c2ccccc2Cl)c1C(=O)NCCn1c(C)cc2ccccc21 | x | 0 | 45 | 2 | 40* | x
CC(=O)Nc1ccc(C)c(NC(=S)Nc2ccc(F)cc2)c1 | -6 | -1 | 8 | 6 | 7 | -5
CC(C)(CCC(=S)N1CCOCC1)c1ccccc1 | -7 | 11* | 8 | 0 | -6 | -2
O=S(=O)(Nc1ccc(O)c(Sc2nc3ccccc3s2)c1)c1ccc(Cl)cc1 | 15 | 16* | 2 | 30 | 6 | 8
Cc1cc(Cl)ccc1OCC(=O)N1CC(C)CC(C)C1 (stereo not drawn) | -5 | 1 | 12 | -1 | 2 | -1
